Measurements from paper PMC11044231 (ACS Omega, 2024).
Each block holds one molecule with its values, some of them ahead of it.

Assays:
[1] = TAOC, total antioxidant capacity; conditions: read-out: TAOC EC50; concentration that results in an absorbance of 0.500
In short: (§1)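 Cell-free antioxidant assays, with Trolox and ascorbic acid as positive controls. Results are expressed as […] or as Trolox equivalents.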

[2] = test system: RAW 264.7 mouse macrophage cell line; assay type: cell-based; conditions: RAW264.7, 24 h, read-out: NO Production Inhibition (IC50)
In short: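 NO production inhibition is measured in RAW 264.7 macrophages, with dexamethasone as positive control and the value given as IC50.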

[3] = test system: MDA-MB-231S triple-negative breast cancer cell line; assay: MTT antiproliferative assay, MDA-MB-231S; assay type: cell-based; conditions: 48 h, read-out: IC50, antiproliferative effect
In short: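 Antiproliferative test on MDA-MB-231S cells with DMSO as negative (vehicle) control and doxorubicin as positive control. Activity is reported as IC50.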

[4] = ORAC, oxygen radical absorbance capacity; conditions: trolox equivalent
In short: as §1

[5] = HORAC, hydroxyl radical absorbance capacity; conditions: trolox equivalent
In short: as §1

EC50 [1]: 244 µM
Compound: O=C1O[C@H]([C@@H](O)CO)C(O)=C1O [ascorbic acid]

Compound: C[C@@H]1C[C@H]2[C@@H]3CCC4=CC(=O)C=C[C@]4(C)[C@@]3(F)[C@@H](O)C[C@]2(C)[C@@]1(O)C(=O)CO [dexametasone, Dexamethasone]
IC50 [2]: 16.1 ± 1.02 µM

IC50 [3]: 70 ± 10 nM
Compound: COc1cccc2c1C(=O)c1c(O)c3c(c(O)c1C2=O)C[C@@](O)(C(=O)CO)C[C@@H]3O[C@H]1C[C@H](N)[C@H](O)[C@H](C)O1 [doxorubicin]

EC50 [1]: 143 µM
Compound: Cc1c(C)c2c(c(C)c1O)CCC(C)(C(=O)O)O2 (stereo not drawn) [trolox]
ORAC (TE) [4]: 1 TE
HORAC (TE) [5]: 1 TE
